Experimental data as given in ChEMBL document CHEMBL2203116, “Synthesis and evaluation of novel carbon-11 labeled oxopurine analogues for positron emission tomography imaging of translocator protein (18 kDa) in peripheral organs” (J Med Chem, 2011).

Key:
[1] = Lipophilicity, log D of the compound in octanol-phosphate buffer at pH 7.4 by shake flask method; assay type: physicochemical
In short: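 Radioligand (~200000 cpm) shaken with n-octanol (3.0 g) and 0.1 M sodium phosphate buffer pH 7.4 (3.0 g). Vortexed 3 min at room temperature, centrifuged 3500 rpm for 5 min. Phases weighed and counted; organic layer repartitioned until consistent. LogD = log of the cpm/g octanol to cpm/g buffer ratio. Triplicate.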

Blood = assay: Drug uptake in iv dosed Sprague-Dawley rat cardiac blood pool up to 30 mins by PET scanning; assay type: ADME, organism-based; settings: in vivo, 0.5 h
In short: (§1)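 Comparator radioligand 15–20 MBq/200 μL (0.15–0.18 nmol) injected iv into isoflurane-anesthetized male Sprague-Dawley rats. ROI time–activity curves for lung, heart, kidney, liver and cardiac blood pool. Uptake as decay-corrected SUV normalized to injected activity and body weight. n = 4, mean ± SD.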

Liver = assay: Drug uptake in iv dosed Sprague-Dawley rat liver upto 30 mins by PET scanning; assay type: ADME, organism-based; settings: in vivo, 0.5 h; in short: as §1
Kidney [2] = assay: Drug uptake in iv dosed Sprague-Dawley rat kidney upto 30 mins by PET scanning; assay type: ADME, organism-based; settings: in vivo, 0.5 h; in short: as §1
Lung [3] = assay: Drug uptake in iv dosed Sprague-Dawley rat lung after 1 min by PET scanning; assay type: ADME, organism-based; settings: in vivo; in short: as §1
Kidney [4] = assay: Drug uptake in iv dosed Sprague-Dawley rat kidney after 10 mins by PET scanning; assay type: ADME, organism-based; settings: in vivo; in short: as §1
Lung [5] = assay: Drug uptake in iv dosed Sprague-Dawley rat lung after 27.5 mins by PET scanning; assay type: ADME, organism-based; settings: in vivo; in short: as §1
Heart [6] = assay: Drug uptake in iv dosed Sprague-Dawley rat heart after 10 mins by PET scanning; assay type: ADME, organism-based; settings: in vivo; in short: as §1
Heart [7] = assay: Drug uptake in iv dosed Sprague-Dawley rat heart upto 30 mins by PET scanning; assay type: ADME, organism-based; settings: in vivo, 0.5 h; in short: as §1
Translocator protein = Translocator protein (Rattus norvegicus, UniProt P16257); assay: Displacement of [11C]-PK-11195 from TPSO in Sprague-Dawley rat brain homogenate after 30 mins by gamma counting; assay type: tissue-based
Sequence of Translocator protein (P16257 whole entry, looked up): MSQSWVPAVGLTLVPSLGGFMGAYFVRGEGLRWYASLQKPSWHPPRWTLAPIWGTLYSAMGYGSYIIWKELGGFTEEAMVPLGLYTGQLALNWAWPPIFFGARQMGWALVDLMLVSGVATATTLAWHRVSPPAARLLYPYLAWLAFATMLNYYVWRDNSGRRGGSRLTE

With CC[C@@H](C)N(C)C(=O)c1cc2ccccc2c(-c2ccccc2Cl)n1 [(R)PK-11195] as the compound, how does the logD [1] read?
Its logD is 3.74.

Which Drug uptake (Blood) does the source give for CCN(Cc1ccccc1)C(=O)Cn1c(=O)n([11CH3])c2cnc(-c3ccccc3)nc21 here?
Its Drug uptake is “Active”.

What about the Drug uptake (Liver) of the same compound?
Its Drug uptake is “Active”.

And the Drug uptake (Kidney [2])?
The Drug uptake was “Active”.

What about the SUV (Lung [3]) of the same compound?
The SUV was 7.6.

And the SUV (Kidney [4])?
Its SUV is 2.8.

What about the SUV (Lung [5]) of the same compound?
The SUV was 2.3.

What about the SUV (Heart [6]) of the same compound?
The SUV was 4.2.

What about the Drug uptake (Heart [7]) of the same compound?
Its Drug uptake is “Active”.

What does the source list for CN(Cc1cccnc1)C(=O)Cn1c(=O)n(C)c2cnc(-c3ccccc3)nc21?
logD [1]: 1.81; Ki (Translocator protein): 40 nM

Which logD [1] does the source give for CCN(Cc1cccnc1)C(=O)Cn1c(=O)n(C)c2cnc(-c3ccccc3)nc21 here?
Its logD is 2.17.

What about the Ki (Translocator protein) of the same compound?
Its Ki is 13.2 nM.
